SUMO1 PPI mod = alters human SUMO1 binding to SIM partners; SUMO1 binding to a labelled peptide, TR-FRET, 1 h; inhibition, % at 20 µM; 0.33% of 360,000 active; in the data active = inhibition above about 37%
Target sequence (P63165 whole entry, looked up): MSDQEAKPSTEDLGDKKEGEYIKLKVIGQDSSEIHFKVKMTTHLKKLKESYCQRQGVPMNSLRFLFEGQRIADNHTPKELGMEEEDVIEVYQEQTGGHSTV
STEP block = blocks human striatal-enriched tyrosine phosphatase; P54829; recombinant STEP, OMFP fluorogenic substrate, fluorescence; inhibition, % at 20 µM; 0.25% of 360,000 active;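 active = inhibition at 20 µM, scaled per plate between control wells, above about 37%, limit read from the data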;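 note: 0% = DMSO with enzyme and substrate and 100% = substrate only without enzyme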
Target sequence (P54829 whole entry, looked up): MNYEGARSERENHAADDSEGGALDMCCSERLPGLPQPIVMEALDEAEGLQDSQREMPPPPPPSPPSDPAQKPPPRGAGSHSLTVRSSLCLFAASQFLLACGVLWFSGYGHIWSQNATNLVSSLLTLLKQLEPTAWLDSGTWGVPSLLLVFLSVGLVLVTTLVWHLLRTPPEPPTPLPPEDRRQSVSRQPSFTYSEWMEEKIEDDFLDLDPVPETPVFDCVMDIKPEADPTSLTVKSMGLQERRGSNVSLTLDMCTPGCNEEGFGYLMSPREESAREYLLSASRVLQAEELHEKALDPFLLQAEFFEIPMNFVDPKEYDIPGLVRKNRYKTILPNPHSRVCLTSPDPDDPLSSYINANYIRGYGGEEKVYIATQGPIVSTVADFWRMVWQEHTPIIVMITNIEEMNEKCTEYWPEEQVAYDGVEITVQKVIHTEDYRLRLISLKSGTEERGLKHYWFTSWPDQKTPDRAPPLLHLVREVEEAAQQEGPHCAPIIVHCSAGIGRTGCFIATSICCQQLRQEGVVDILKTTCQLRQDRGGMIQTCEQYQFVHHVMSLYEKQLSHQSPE
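System: STEP (striatal-enriched tyrosine phosphatase) enzyme, cell-free; medium: Bis-Tris pH 6.0 buffer with DTT, detergent; dosing: 20 µM, 1% DMSO; times: reaction 20 min, ambient temperature; detection: fluorescence, 480/540 nm; read-out basis: normalized % inhibition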
Scp-1 inhibitor = inhibitors of human Scp-1 phosphatase; 0.88% of 340,000 active; AID 493091; inhibition, % at 20 µM; Recombinant Scp1, phosphopeptide, malachite green phosphate absorbance; Q9GZU7;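 active = inhibition above about 50% at 20 µM, limit read from the data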;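 note: plate controls were DMSO wells with enzyme for no effect and wells lacking enzyme for full effect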
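Test system: SCP-1 phosphatase catalytic domain, residues 76-261 | Compound dosing: One concentration, 20 µM, with 1.0% DMSO | Schedule: 45 min room-temperature reaction, 5 min colour, 30 min stabiliser | Detection: Absorbance at 630 nm | Read-out basis: % inhibition of SCP-1 phosphate liberation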
DNMT1 block = inhibitors of human DNMT1 | 0.83% of 360,000 active | DNMT1 molecular beacon, Hinp1I cleavage, fluorescence | inhibition (reported as % activation of signal), % at 10 µM | P26358; in the data active = inhibition above about 50%
CFTR F508del cor = CFTR F508del correction in bronchial cells | CFBE cells, YFP halide quenching; stimulated with forskolin plus potentiator P3; % fluorescence drop versus neutral controls | activity (quench increase), % at 7.58 µM | 0.36% of 350,000 active | AID 720511;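 active = mean added fluorescence quench of at least 8% versus neutral control, with both replicates also reaching 8%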;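 note: cells transiently co-express mutant CFTR-F508del with the halide-sensitive YFP; corrector assay measuring rescue of mutant channel to the surface after 24 h compound exposure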
LMPTP block = blocks human LMPTP phosphatase; P24666; recombinant LMPTP-A, OMFP fluorogenic substrate, fluorescence intensity; inhibition, % at 20 µM; 0.22% of 360,000 active; AID 651560;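 active = compounds that cut the enzyme signal by at least half of the control window in the single-dose screen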;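 note: plate controls were DMSO wells with enzyme plus substrate for no effect and substrate without enzyme for full effect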
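test system = LMPTP-A | amount = 0.625 nM LMPTP-A final | reagent = fluorogenic phosphatase substrate OMFP at 400 µM final | incubation = 50 min at room temperature | benchmarks = no-enzyme low control, uninhibited high control | medium = Bis-Tris pH 6.0, DTT, detergent | signal = fluorescence intensity of OMFP turnover product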
The depositor's hits bear a star; . = no result shown. This is a sample that favours compounds with a hit; in the whole collection about 1.6% have one here.

SMILES	SUMO1 PPI mod	STEP block	Scp-1 inhibitor	DNMT1 block	CFTR F508del cor	LMPTP block
C/C=C/c1ccc([C@H]2[C@@H](CO)N3C(=O)CN(S(=O)(=O)c4ccccc4)C[C@H]23)cc1	.	.	.	.	0.7	.
N#C/C(=C(/O)c1ccc(-c2cccc([N+](=O)[O-])c2)o1)c1nc2ccccc2s1	16.4	11.8	88.8*	-27.2	0.8	52.3*
CC(=O)c1c2c3c(cccc3n(C)c1=O)C(=O)c1ccccc1-2	.	.	34.2	.	.	.
C[C@@H]1CN([C@H](C)CO)S(=O)(=O)c2ccc(/C=C/c3ccccc3)cc2O[C@H]1CN(C)C(=O)NC1CCCCC1	.	.	.	.	9.6*	.
Oc1ccc2ccccc2c1C=NC12CN3CCN(CN(C3)C1)C2	54.4*	4.1	3.6	-10.7	.	-4.5
Cc1cc(/C=C2/C(=O)N(C)C(=S)N2C)c(C)n1C1CC1	-6.9	-5.5	-3.9	-14.8	-3.9	-0.1
CC(=O)OCC(=O)NCCCOc1cccc(CN2CCCCC2)c1	-1.8	-2.9	-6.3	8.4	8.3*	-1.8
COc1cc(C(=O)NCC(=O)OCC(=O)c2cccc3ccccc23)cc(OC)c1OC	61.2*	-0.5	-6.0	6.1	-3.2	0.5
Clc1cccc(Nc2nc(-c3ccncc3)nc3ccccc23)c1	61.2*	4.5	-14.2	-5.3	-2.7	7.4
COc1cccc(-c2[nH]nc3c2C(c2ccsc2)C(C#N)=C(N)O3)c1 (stereo unspecified)	-5.4	0.3	-10.7	-16.1	.	-0.6
O=C(O)CCNc1cc(N2CCN(C(=O)c3ccco3)CC2)c2noc3c2c1C(=O)c1ccccc1-3	50.4*	41.2*	80.9*	105.7*	2.4	11.4
COCCNc1nc(NCc2ccc(C)cc2C)c2sccc2n1	-0.8	0.3	.	4.2	2.3	59.3*
CC(=O)N(C)C[C@H]1Oc2ncc(-c3ccc(C(=O)N(C)C)cc3)cc2C(=O)N([C@H](C)CO)C[C@H]1C	.	.	.	.	0.5	.
CC[n+]1c(/C=C/c2ccc(OC(C)=O)c(OC)c2)ccc2ccccc21	-44.5	-1.2	55.0*	-3.8	-4.6	0.8
CCN(CC)CCn1c2c(c(SCC(=O)Nc3ccc(F)c(F)c3)nc1=O)CCC2	2.3	0.1	-0.1	0.8	9.2*	0.7
O=C(COC(=O)c1c(F)cccc1F)NCc1ccc2c(c1)OCO2	1.5	2.6	-7.3	-2.6	0.3	0.2
O=C(O)c1ccc(-c2ccc(/C=N/Nc3ccc([N+](=O)[O-])cc3)o2)cc1	-28.2	-22.8	85.5*	-1.1	0.0	13.8
C[C@H](CO)N1C[C@H](C)[C@H](CN(C)S(=O)(=O)c2cn(C)cn2)Oc2ccc(NC(=O)CCN3CCOCC3)cc2CC1=O	.	.	.	.	-1.0	.
CC(C)(C)[C@H](N)C(=O)N[C@H]1CCC2C3CC=C4C[C@@H](O)CC[C@]4(C)C3CC[C@@]21C (stereo partly specified)	40.9*	1.4	-0.3	-31.3	-0.3	-1.5
CC[C@]1(C(=O)OC)[C@H]2C(=O)N(Cc3ccccc3)C(=O)[C@H]2[C@H]2CN=C(SCc3ccc(C)cc3)N21	0.0	-0.2	6.5	3.7	0.4	-0.9
COc1ccc(C#Cc2ccc3c(c2)[C@]2(C(=O)N3)[C@H](c3ccc(OCCO)cc3)N3[C@H](c4ccccc4)[C@H](c4ccccc4)OC(=O)[C@H]3[C@@H]2C(=O)N2CCCCCCC2)cc1	.	.	.	.	-3.7	.
COc1ccc(S(=O)(=O)N(C)C[C@@H]2Oc3c(NC(=O)C4CCOCC4)cccc3C(=O)N([C@@H](C)CO)C[C@H]2C)cc1	.	.	.	.	-0.9	.
COc1ccc([N+](=O)[O-])cc1NC(=S)NC(C)=O	-11.1	-3.7	-5.7	1.5	-1.5	0.7
O=C(NCc1ccco1)c1cc(S(=O)(=O)N2CCCC2)ccc1Cl	-2.7	-0.1	-4.7	0.8	2.1	-1.4
C[C@@H]1CN([C@H](C)CO)C(=O)c2cc(NS(=O)(=O)c3ccc(Cl)cc3)ccc2O[C@@H]1CN(C)Cc1ccc(-c2ccccc2)cc1	.	.	.	.	9.4*	.
SMILES	SUMO1 PPI mod	STEP block	Scp-1 inhibitor	DNMT1 block	CFTR F508del cor	LMPTP block
COCCNc1nc(Nc2ccc(C)cc2C)c2sccc2n1	-2.8	1.1	.	-1.6	10.1*	16.2
CCN(CC)CCNc1ccc(CO)c2oc3cc(Cl)ccc3c(=O)c12	-20.4	-0.3	.	41.2	9.0*	1.6
COc1ccc(C2CC(c3cccc(Br)c3)=NN2c2ccc(S(N)(=O)=O)cc2)cc1 (stereo unspecified)	-0.9	-2.0	-1.3	-20.9	10.4*	5.1
CCCN(C)C[C@H]1OCCCC[C@H](C)Oc2ccc(NC(=O)C3CCCCC3)cc2C(=O)N([C@H](C)CO)C[C@H]1C	.	.	.	.	-2.4	.
O=C(Nc1ccc(F)cc1)N1CCCCN2[C@H](C1)[C@H](c1ccc(-c3cccc(F)c3)cc1)[C@@H]2CO	.	.	.	.	8.9*	.
COc1cccc(N2CCN(C(=O)c3ccc(CS(=O)Cc4ccc(C)cc4)o3)CC2)c1 (stereo unspecified)	0.3	-1.8	-8.2	-3.9	2.1	-0.2
COc1ccc(S(=O)(=O)N(C)C[C@H]2Oc3ncc(/C=C/c4ccccc4)cc3C(=O)N([C@H](C)CO)C[C@H]2C)cc1	.	.	.	.	1.5	.
O=C(Nc1ccc(F)cc1)N1CCCCN2[C@H](CO)[C@H](c3ccc(-c4cccc(F)c4)cc3)[C@H]2C1	.	.	.	.	6.8	.
COc1ccc(Cc2nnc(SC)[nH]c2=O)cc1OC	41.9*	0.6	-5.2	0.8	.	-1.2
COc1ccc(-n2c(SCC(=O)Nc3cccc(S(N)(=O)=O)c3)nc3ccccc3c2=O)cc1OC	36.5*	-1.3	-5.2	-2.8	1.9	-0.4
C[C@@H]1CN([C@@H](C)CO)S(=O)(=O)c2ccc(-c3cccc(C#N)c3)cc2O[C@H]1CN(C)C(=O)c1cccnc1	.	.	.	.	2.0	.
COC(=O)c1cc(=O)nc2sc3ccccc3n12	1.8	-2.6	-0.4	4.1	.	0.0
COc1ccc(S(=O)(=O)Nc2ccc3c(c2)C(=O)N([C@@H](C)CO)C[C@@H](C)[C@H](CN(C)Cc2ccc(Oc4ccccc4)cc2)O3)cc1	.	.	.	.	10.5*	.
CC(C)C[C@H](NC(=O)c1nc[nH]c1C(=O)N1CCN(C(=O)OC(C)(C)C)CC1)C(=O)OC(C)(C)C	1.8	0.8	4.9	1.5	12.3*	0.6
C(#Cc1ccccc1)C[N+]1(CC#Cc2ccccc2)CCCC1	-2.0	-3.5	3.3	2.1	2.0	-2.6
Cc1ccc(S(=O)(=O)Nc2ccc(O)c(Sc3ncn[nH]3)c2)cc1	0.4	1.0	-6.7	-0.5	0.4	-0.3
O=C(c1ccncc1)N1C[C@@H]2[C@H](c3ccccc31)[C@H](CO)N2C(=O)Nc1ccc(F)cc1	.	.	.	.	2.3	.
